Each structure is given as a SMILES string.

One assay relates to HT-29. Description: Inhibition of the growth of HT-29 colon cancer cells at 3.125 ug/ml concentration. Type of assay: functional. As to conditions: Homo sapiens. The procedure, abridged: (§1)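 Adherent/epithelial cancer cells were grown in RPMI 1640 with 10% heat-inactivated FCS, 2 mM L-glutamine, penicillin and streptomycin at 37 °C in 5% CO2. Cells were seeded at 0.02×10^6 per well with varied quinone concentrations. MTT readout was taken after 3 days. Five replicate wells were used per concentration, in 2–3 repeat experiments. Results are % inhibition versus untreated wells given 0.5% ethanol vehicle.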

Assay [1] deals with Jurkat. As to the kind of experiment: Inhibition of the growth of Jurkat lymphoma cells at 0.2 ug/ml concentration. It counts as functional. Particulars: Homo sapiens. The procedure, abridged:
(§2)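 Lymphoma cells were suspended in RPMI 1640 with 20% heat-inactivated FCS, 2 mM L-glutamine, penicillin and streptomycin at 37 °C in 5% CO2. Cells were plated at 0.02×10^6 per well with varied quinone concentrations. MTT reduction was measured on day 3. Five replicate wells were used per concentration, in 2–3 repeat experiments. Inhibition is expressed as % versus 0.5% ethanol vehicle wells.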

Assay [2] deals with Jurkat. Description: Inhibition of the growth of Jurkat lymphoma cells at 1.56 ug/ml concentration. Type of assay: functional. As to conditions: Homo sapiens. The procedure, abridged:
as §2

In the next assay the test system is MCF7. As to the kind of experiment: Inhibition of the growth of MCF-7 mammary cancer cells at 3.125 ug/ml concentration. It counts as functional. As to conditions: Homo sapiens. The gist of the method: as §1
Assay [3] deals with Raji. As to the kind of experiment: Inhibition of the growth of Raji lymphoma cells at 0.2 ug/ml concentration. As to conditions: Homo sapiens. It counts as functional. The procedure, abridged:
as §2

For assay [4], the system named is Raji. As to the kind of experiment: Inhibition of the growth of Raji lymphoma cells at 1.56 ug/ml concentration. It counts as functional. Particulars: Homo sapiens. The procedure, abridged: as §2
Assay [5] concerns Jurkat. As to the kind of experiment: Inhibition of the growth of Jurkat lymphoma cells at 12.5-25.0 ug/ml concentration. It counts as functional, Homo sapiens. The gist of the method: as §2
For assay [6], the system named is Raji. Description: Inhibition of the growth of Raji lymphoma cells at 12.5-25.0 ug/ml concentration. It counts as functional, Homo sapiens. The gist of the method: as §2
The subject of assay [7] is Raji. As to the kind of experiment: Inhibition of the growth of Raji lymphoma cells at 6.25 ug/ml concentration. As to conditions: Homo sapiens. It counts as functional. The procedure, abridged:
as §2

The subject of a further assay is SNB-19. Description: Concentration of compound required to inhibit the growth of SNB-19 cells. As to conditions: Homo sapiens. It counts as functional, cell-based. The procedure, abridged:
as §1

For `C=C(C)C1CCC(C)=C[C@H]1C1=C(O)C=C(CCCCC)C(=O)C1=O` (stereo not given in full), the inhibition at 3.125 µg/mL in the assay with HT-29 and in the assay with MCF7 was 50% throughout. Further, the inhibition at 0.2 µg/mL in the assay with Jurkat [1] and in the assay with Raji [3] was 50% throughout. The inhibition at 1.56 µg/mL in the assay on Jurkat [2] and in the assay with Raji [4] was 80% each time.

Consider `CCCCCC1=CC(=O)C2=C(OC(C)(C)c3ccc(C)cc32)C1=O`, for which the Inhibition in the assay on Jurkat [5] and in the assay on Raji [6] was 50% each time. At 6.25 µg/mL the inhibition in the assay with Raji [7] was 50%.

Consider `CCCCCC1=CC(=O)C2=C(OC(C)(C)[C@@H]3CC=C(C)C[C@@H]23)C1=O`, for which the Concentration in the assay on SNB-19 came out at 100 µg/mL.
